Test results as given in ChEMBL document CHEMBL3045973, “Synthesis and insecticidal activity of novel 4beta-halogenated benzoylamino podophyllotoxins against Pieris rapae Linnaeus” (2002).
Calls of active or inactive are those of the source. No cut-off for these calls is given here.

Tests used:
Pieris rapae [1] = assay: Insecticidal activity against fifth-instar larvae of Pieris rapae fed on compound treated cabbage leaf assessed as delay in metamorophosis at 250 ppm dipped for 3 secs relative to control; assay type: functional, organism-based
How it was run: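 Fifth-instar P. rapae larvae dosed by the leaf-dipping method at 250 ppm. Development time from larva to adulthood was compared with a control group.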

Pieris rapae [2] = assay: Insecticidal activity against fifth-instar larvae of Pieris rapae fed on compound treated cabbage leaf assessed as inhibition of reproduction in pupated adultoids at 250 ppm dipped for 3 secs relative to control; assay type: functional, organism-based
Pieris rapae [3] = assay: Insecticidal activity against fifth-instar larvae of Pieris rapae fed on compound treated cabbage leaf assessed as immobilization at 250 ppm dipped for 3 secs measured after 48 hr relative to control; assay type: functional, organism-based
Pieris rapae [4] = assay: Insecticidal activity against fifth-instar larvae of Pieris rapae fed on compound treated cabbage leaf assessed as loss of body fluid at 250 ppm dipped for 3 secs measured after 48 hr relative to control; assay type: functional, organism-based
Pieris rapae [5] = assay: Insecticidal activity against fifth-instar larvae of Pieris rapae fed on compound treated cabbage leaf assessed as paralysis at 250 ppm dipped for 3 secs measured after 48 hr relative to control; assay type: functional, organism-based
Pieris rapae [6] = assay: Insecticidal activity against fifth-instar larvae of Pieris rapae fed on compound treated cabbage leaf assessed as change in spontaneous movement at 250 ppm dipped for 3 secs measured after 24 hr relative to control; assay type: functional, organism-based
Pieris rapae [7] = assay: Insecticidal activity against fifth-instar larvae of Pieris rapae fed on compound treated cabbage leaf assessed as mortality at 250 ppm dipped for 3 secs measured after 15 days (reference value: 10 1.22%); assay type: functional
Pieris rapae [8] = assay: Insecticidal activity against fifth-instar larvae of Pieris rapae fed on compound treated cabbage leaf assessed as mortality at 250 ppm dipped for 3 secs measured after 10 days (reference value: 6.67 1.56%); assay type: functional
Pieris rapae [9] = assay: Insecticidal activity against fifth-instar larvae of Pieris rapae fed on compound treated cabbage leaf assessed as mortality at 250 ppm dipped for 3 secs measured after 5 days (reference value: 0%); assay type: functional

| Structure (SMILES) | Activity (Pieris rapae [1]) | Activity (Pieris rapae [2]) | Activity (Pieris rapae [3]) | Activity (Pieris rapae [4]) | Activity (Pieris rapae [5]) | Activity (Pieris rapae [6]) | mortality (Pieris rapae [7]) | mortality (Pieris rapae [8]) | mortality (Pieris rapae [9]) |
| --- | --- | --- | --- | --- | --- | --- | --- | --- | --- |
| COc1cc([C@@H]2c3cc4c(cc3[C@@H](N)[C@H]3COC(=O)[C@H]23)OCO4)cc(OC)c1OC [4BETA-NH2-PODOPHYLLOTOXIN] | Active | Active | Active | Active | Active | Active | 49.48% | 36.43% | 21.69% |
| COc1cc([C@@H]2c3cc4c(cc3[C@H](O)[C@H]3COC(=O)[C@H]23)OCO4)cc(OC)c1OC [PODOFILOX] | Active | Active | Active | Active | Active | Active | 74.74% | 53.36% | 34.02% |
| COc1cc([C@@H]2c3cc4c(cc3[C@@H](NC(=O)c3cccc(Cl)c3)[C@H]3COC(=O)[C@H]23)OCO4)cc(OC)c1OC | Active | Active | Active | Active | Active | Active | 94.73% | 54.25% | 16.56% |
| CCOP(=S)(OCC)Oc1ccc([N+](=O)[O-])cc1 [PARATHION] |  |  |  |  |  |  |  |  | 100% |
| COc1cc([C@@H]2c3cc4c(cc3[C@@H](NC(=O)c3ccc(Br)cc3)[C@H]3COC(=O)[C@H]23)OCO4)cc(OC)c1OC | Active | Active | Active | Active | Active | Active | 85.97% | 51.85% | 14.81% |
| COc1cc([C@@H]2c3cc4c(cc3[C@@H](NC(=O)c3ccccc3F)[C@H]3COC(=O)[C@H]23)OCO4)cc(OC)c1OC | Active | Active | Active | Active | Active | Active | 68.42% | 46.41% | 22.68% |
| COc1cc([C@@H]2c3cc4c(cc3[C@@H](NC(=O)c3cccc(I)c3)[C@H]3COC(=O)[C@H]23)OCO4)cc(OC)c1OC | Active | Active | Active | Active | Active | Active | 69.69% | 40.71% | 8.35% |
| COc1cc([C@@H]2c3cc4c(cc3[C@@H](NC(=O)c3cccc(Br)c3)[C@H]3COC(=O)[C@H]23)OCO4)cc(OC)c1OC | Active | Active | Active | Active | Active | Active | 85.42% | 69.23% | 46.15% |
| COc1cc([C@@H]2c3cc4c(cc3[C@@H](NC(=O)c3ccccc3Cl)[C@H]3COC(=O)[C@H]23)OCO4)cc(OC)c1OC | Active | Active | Active | Active | Active | Active | 65.56% | 36.36% | 4.54% |
| COc1cc([C@@H]2c3cc4c(cc3[C@@H](NC(=O)c3ccc(F)cc3)[C@H]3COC(=O)[C@H]23)OCO4)cc(OC)c1OC | Active | Active | Active | Active | Active | Active | 66.76% | 44.74% | 11.11% |
| COc1cc([C@@H]2c3cc4c(cc3[C@@H](NC(=O)c3ccc(Cl)cc3)[C@H]3COC(=O)[C@H]23)OCO4)cc(OC)c1OC | Active | Active | Active | Active | Active | Active | 94.95% | 72.08% | 36.84% |
| COc1cc([C@@H]2c3cc4c(cc3[C@@H](NC(=O)c3ccccc3Br)[C@H]3COC(=O)[C@H]23)OCO4)cc(OC)c1OC | Active | Active | Active | Active | Active | Active | 74.74% | 44.78% | 4.35% |
| COc1cc([C@@H]2c3cc4c(cc3[C@@H](NC(=O)c3ccc(I)cc3)[C@H]3COC(=O)[C@H]23)OCO4)cc(OC)c1OC | Active | Active | Active | Active | Active | Active | 73.87% | 48.28% | 20.73% |
| COc1cc([C@@H]2c3cc4c(cc3[C@@H](NC(=O)c3cccc(F)c3)[C@H]3COC(=O)[C@H]23)OCO4)cc(OC)c1OC | Active | Active | Active | Active | Active | Active | 86.7% | 49.46% | 18.57% |
| COc1cc([C@@H]2c3cc4c(cc3[C@@H](NC(=O)c3ccccc3I)[C@H]3COC(=O)[C@H]23)OCO4)cc(OC)c1OC | Active | Active | Active | Active | Active | Active | 69.69% | 48.36% | 12.62% |
